Assay results taken from paper PMC7731903 (Clinical cancer research : an official journal of the …, 2018).
“Also recorded” adds a separate entry of the source.

Columns and labels:
Format in all cases: in vivo, human
[1] = Alisertib plasma PK in patients; settings: for AUC / Cmax / Tmax: human, plasma, oral; for AUC: Geometric mean AUCτ (CV); for Cmax: Geometric mean Cmax (CV)
Summary of the method: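 Patients with relapsed/refractory aggressive B-cell NHL took oral test compound twice daily on days 1–7 of 21-day cycles, at 30 to 50 mg b.i.d. Cohorts received it with rituximab 375 mg/m2 i.v. on day 1, with or without vincristine 1.4 mg/m2 (max 2 mg) i.v. on days 1 and 8. Blood was drawn at prespecified times after the morning dose on cycle 1 days 1 and 7. Cmax, tmax and AUCτ were derived by noncompartmental analysis.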

[2] = system: relapsed/refractory aggressive B-cell lymphoma; assay: Antitumor activity, investigator-assessed response
[3] = system: non-GCB DLBCL; assay: Best response by cell of origin; settings: non-GCB-derived disease, 20 patients (MR + MRV)
[4] = system: GCB DLBCL; assay: Best response by cell of origin; settings: MR + MRV; P = 0.058 vs non-GCB, two-sided Fisher exact test
[5] = Vincristine plasma PK in presence; settings: for AUC / AUC(0-inf) / clearance / Cmax / half-life: human, plasma, intravenous; for AUC: Geometric mean AUCτ (CV); for AUC(0-inf): Geometric mean AUC∞ (CV); for clearance: Geometric mean CL (CV); for Cmax: Geometric mean Cmax (CV); for half-life: Mean t1/2z (st. dev)
[6] = 30 mg, MRV, alisertib 30 mg b.i.d., C1D1, n=4
[7] = 30 mg, MRV, alisertib 30 mg b.i.d., C1D7, n=4
[8] = 40 mg, MRV, alisertib 40 mg b.i.d., C1D7, n=20
[9] = 50 mg, MR, alisertib 50 mg b.i.d., C1D7, n=12
[10] = 50 mg, MRV, alisertib 50 mg b.i.d., C1D1, n=3
[11] = 50 mg, MRV, alisertib 50 mg b.i.d., C1D7, n=2
[12] = 30 mg, alisertib 30 mg b.i.d. cohort, C1D1 (alisertib present), n=4
[13] = 30 mg, alisertib 30 mg b.i.d. cohort, C2D1 (alisertib absent), n=3
[14] = 30 mg, alisertib 30 mg b.i.d. cohort, C2D1 (alisertib absent), n=4
[15] = 40 mg, alisertib 40 mg b.i.d. cohort, C2D1 (alisertib absent), n=17
[16] = 40 mg, alisertib 40 mg b.i.d. cohort, C1D1 (alisertib present), n=22
[17] = 40 mg, alisertib 40 mg b.i.d. cohort, C2D1 (alisertib absent), n=16
[18] = 40 mg, alisertib 40 mg b.i.d. cohort, C1D1 (alisertib present), n=25
[19] = 50 mg, alisertib 50 mg b.i.d. cohort, C1D1 (alisertib present), n=3
[20] = 50 mg, alisertib 50 mg b.i.d. cohort, C2D1 (alisertib absent), n=2

## COc1cc(Nc2ncc3c(n2)-c2ccc(Cl)cc2C(c2c(F)cccc2OC)=NC3)ccc1C(=O)O [alisertib]
[1]; [6]
  AUC: 5.22 µM·h
  Cmax: 841 nM
[1]; [7]
  AUC: 11.8 µM·h
  Cmax: 1660 nM
[1]; 30 mg, Median Tmax (range), MRV, alisertib 30 mg b.i.d., C1D1, n=4
  Tmax: 3.5 h
[1]; 30 mg, Median Tmax (range), MRV, alisertib 30 mg b.i.d., C1D7, n=4
  Tmax: 3.1 h
[1]; 40 mg, MRV, alisertib 40 mg b.i.d., C1D1, n=22
  AUC: 7.44 µM·h
[1]; [8]
  AUC: 14.9 µM·h
  Cmax: 1950 nM
[1]; 40 mg, MRV, alisertib 40 mg b.i.d., C1D1, n=25
  Cmax: 1090 nM
[1]; 40 mg, Median Tmax (range), MRV, alisertib 40 mg b.i.d., C1D1, n=25
  Tmax: 3 h
[1]; 40 mg, Median Tmax (range), MRV, alisertib 40 mg b.i.d., C1D7, n=20
  Tmax: 3.1 h
[1]; 50 mg, MR, alisertib 50 mg b.i.d., C1D1, n=12
  AUC: 8.61 µM·h
[1]; [9]
  AUC: 18.7 µM·h
  Cmax: 2590 nM
[1]; [10]
  AUC: 11.2 µM·h
  Cmax: 1670 nM
[1]; [11]
  AUC: 31.8 µM·h
  Cmax: 3500 nM
[1]; 50 mg, MR, alisertib 50 mg b.i.d., C1D1, n=13
  Cmax: 1400 nM
[1]; 50 mg, Median Tmax (range), MR, alisertib 50 mg b.i.d., C1D1, n=13
  Tmax: 3 h
[1]; 50 mg, Median Tmax (range), MR, alisertib 50 mg b.i.d., C1D7, n=12
  Tmax: 2 h
[1]; 50 mg, Median Tmax (range), MRV, alisertib 50 mg b.i.d., C1D1, n=3
  Tmax: 6.1 h
[1]; 50 mg, Median Tmax (range), MRV, alisertib 50 mg b.i.d., C1D7, n=2
  Tmax: 2.5 h
[1]; tmax after dose, with both MR and MRV
  Tmax: ~3 h
[1]; over the range of 30 to 50 mg b.i.d.
  Increase of alisertib exposures with dose: approximately dose-proportional
[2]; 37 response-evaluable patients (MR + MRV), n = 14
  ORR (CR + PR): 38%
[2]; Total MR + MRV, N=37
  CR: 7 (19) n (%)
  ORR (CR + PR): 14 (38) n (%)
  PD: 11 (30) n (%)
  PR: 7 (19) n (%)
[2]; all patients (MR + MRV)
  Complete responses (CR): Seven
  Median PFS: 5.1 months
  Partial responses (PRs): 7 patients
[2]; patients with a best response of CR, range 9.0–35.7
  Median DOR: 14.3 months
[2]; patients with a best response of CR, range 10.1–36.9
  Median PFS: 16.4 months
[2]; responding patients (MR + MRV)
  Median DOR: 10.2 months
  Patients achieving first response by the end of cycle 2: 57%
[3]; 3 patients
  PR as best response: 15%
[3]; 6 patients
  CR as best response: 30%
[4]
  Objective response in GCB-derived disease: None of the 7 response-evaluable patients; also recorded: no patients with GCB-derived disease (9/29) achieved an objective response

## CC[C@]1(O)C[C@H]2CN(CCc3c([nH]c4ccccc34)[C@@](C(=O)OC)(c3cc4c(cc3OC)N(C=O)[C@H]3[C@@](O)(C(=O)OC)[C@H](OC(C)=O)[C@]5(CC)C=CCN6CC[C@]43[C@@H]65)C2)C1 [vincristine]
[5]; MRV RP2D (alisertib 40 mg b.i.d.), 90% CI 82–115, n = 22
  Geometric mean ratio of vincristine AUC∞, presence vs absence of alisertib: 97%
[5]; [12]
  AUC: 69.2 ng·h/mL
  AUC(0-inf): 77 ng·h/mL
  clearance: 432 mL/min
  half-life: 1210 min
[5]; 30 mg, alisertib 30 mg b.i.d. cohort, C2D1 (alisertib absent), n=2
  AUC: 60.8 ng·h/mL
[5]; [13]
  AUC(0-inf): 69 ng·h/mL
  half-life: 1190 min
[5]; [14]
  clearance: 483 mL/min
  Cmax: 98.2 ng/mL
[5]; 40 mg, alisertib 40 mg b.i.d. cohort, C1D1 (alisertib present), n=24
  AUC: 60.1 ng·h/mL
[5]; [15]
  AUC: 67.8 ng·h/mL
  clearance: 432 mL/min
  Cmax: 87.3 ng/mL
[5]; [16]
  AUC(0-inf): 78 ng·h/mL
  half-life: 1200 min
[5]; [17]
  AUC(0-inf): 77 ng·h/mL
  half-life: 1210 min
[5]; [18]
  clearance: 427 mL/min
  Cmax: 82.9 ng/mL
[5]; [19]
  AUC: 98 ng·h/mL
  AUC(0-inf): 111 ng·h/mL
  clearance: 300 mL/min
  Cmax: 149 ng/mL
  half-life: 1540 min
[5]; [20]
  AUC: 68.4 ng·h/mL
  Cmax: 120 ng/mL
[5]; vincristine 1.4 mg/m^2 + rituximab, alisertib 30 mg b.i.d. cohort, C1D1 (alisertib present), n=4
  Cmax: 120 ng/mL
